Test results published in ChEMBL document CHEMBL1139170, “Synthesis of 3-[4'-(p-chlorophenyl)-thiazol-2'-yl]-2-[(substituted azetidinone/thiazolidinone)-aminomethyl]-6-bromoquinazolin-4-ones as anti-inflammatory agent” (Bioorg Med Chem, 2007).

tested on: Rattus norvegicus; assay: Antiinflammatory activity against carrageenan-induced hind paw oedema in Charles foster rat assessed as inhibition of paw oedema at 50 mg/kg, po after 1 hr; format: functional; set-up: scale not given: the % may be the effect or the level left; details: not given
Outline: (§1)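 Charles-Foster albino rats of either sex, no pregnant females, 70–95 days old, 100–150 g. Oral dose of 25, 50 or 100 mg/kg given 1 h before carrageenan. Carrageenan was a fresh 1% suspension in 0.9% saline, 0.05 mL under the plantar aponeurosis of the right hind paw. Paw volume measured by plethysmometer before and 3 h after carrageenan. Result is percent inhibition of oedema.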

Structure (SMILES) | Activity
COc1ccc(C2SCC(=O)N2NCc2nc3ccc(Br)cc3c(=O)n2-c2nc(-c3ccc(Cl)cc3)cs2)cc1 (stereo unspecified) | 36.11%
O=c1c2cc(Br)ccc2nc(CN/N=C/c2ccc(Cl)cc2)n1-c1nc(-c2ccc(Cl)cc2)cs1 | 25.12%
COc1ccccc1/C=N/NCc1nc2ccc(Br)cc2c(=O)n1-c1nc(-c2ccc(Cl)cc2)cs1 | 24.66%
O=c1c2cc(Br)ccc2nc(CN/N=C/c2ccc(O)cc2)n1-c1nc(-c2ccc(Cl)cc2)cs1 | 20.23%
Cc1ccc(/C=N/NCc2nc3ccc(Br)cc3c(=O)n2-c2nc(-c3ccc(Cl)cc3)cs2)cc1 | 19.14%
O=c1c2cc(Br)ccc2nc(CN/N=C/c2ccccc2Cl)n1-c1nc(-c2ccc(Cl)cc2)cs1 | 26.44%
COc1ccccc1C1C(Cl)C(=O)N1NCc1nc2ccc(Br)cc2c(=O)n1-c1nc(-c2ccc(Cl)cc2)cs1 (stereo unspecified) | 32.45%
COc1ccc(C2C(Cl)C(=O)N2NCc2nc3ccc(Br)cc3c(=O)n2-c2nc(-c3ccc(Cl)cc3)cs2)cc1 (stereo unspecified) | 31.67%
O=C1C(Cl)C(c2ccc(O)cc2)N1NCc1nc2ccc(Br)cc2c(=O)n1-c1nc(-c2ccc(Cl)cc2)cs1 (stereo unspecified) | 30.65%
Cc1ccc(C2C(Cl)C(=O)N2NCc2nc3ccc(Br)cc3c(=O)n2-c2nc(-c3ccc(Cl)cc3)cs2)cc1 (stereo unspecified) | 29.88%
O=C1CSC(c2ccccc2Cl)N1NCc1nc2ccc(Br)cc2c(=O)n1-c1nc(-c2ccc(Cl)cc2)cs1 (stereo unspecified) | 38.35%
COc1ccccc1C1SCC(=O)N1NCc1nc2ccc(Br)cc2c(=O)n1-c1nc(-c2ccc(Cl)cc2)cs1 (stereo unspecified) | 36.98%

tested on: Rattus norvegicus; assay: Antiinflammatory activity against carrageenan-induced hind paw oedema in Charles foster rat assessed as inhibition of paw oedema at 25 mg/kg, po after 1 hr; format: functional; set-up: scale not given: the % may be the effect or the level left; details: not given; outline: as §1

Structure (SMILES) | Activity
O=C1CSC(c2ccccc2Cl)N1NCc1nc2ccc(Br)cc2c(=O)n1-c1nc(-c2ccc(Cl)cc2)cs1 (stereo unspecified) | 17.84%

tested on: Rattus norvegicus; assay: Antiinflammatory activity against carrageenan-induced hind paw oedema in Charles foster rat assessed as inhibition of paw oedema at 100 mg/kg, po after 1 hr; format: functional; set-up: scale not given: the % may be the effect or the level left; details: not given; outline: as §1

Structure (SMILES) | Activity
O=C1CSC(c2ccccc2Cl)N1NCc1nc2ccc(Br)cc2c(=O)n1-c1nc(-c2ccc(Cl)cc2)cs1 (stereo unspecified) | 67.45%

tested on: Mus musculus; assay: Analgesic activity in Albino mouse assessed as number of acetic acid-induced writhing at 50 mg/kg, po after 30 min; format: functional; details: not given

Structure (SMILES) | Activity
COc1ccc(C2SCC(=O)N2NCc2nc3ccc(Br)cc3c(=O)n2-c2nc(-c3ccc(Cl)cc3)cs2)cc1 (stereo unspecified) | 34.27%
O=c1c2cc(Br)ccc2nc(CN/N=C/c2ccc(Cl)cc2)n1-c1nc(-c2ccc(Cl)cc2)cs1 | 23.42%
COc1ccccc1/C=N/NCc1nc2ccc(Br)cc2c(=O)n1-c1nc(-c2ccc(Cl)cc2)cs1 | 22.18%
O=c1c2cc(Br)ccc2nc(CN/N=C/c2ccc(O)cc2)n1-c1nc(-c2ccc(Cl)cc2)cs1 | 18.96%
Cc1ccc(/C=N/NCc2nc3ccc(Br)cc3c(=O)n2-c2nc(-c3ccc(Cl)cc3)cs2)cc1 | 18.52%
O=c1c2cc(Br)ccc2nc(CN/N=C/c2ccccc2Cl)n1-c1nc(-c2ccc(Cl)cc2)cs1 | 24.68%
COc1ccccc1C1C(Cl)C(=O)N1NCc1nc2ccc(Br)cc2c(=O)n1-c1nc(-c2ccc(Cl)cc2)cs1 (stereo unspecified) | 31.89%
COc1ccc(C2C(Cl)C(=O)N2NCc2nc3ccc(Br)cc3c(=O)n2-c2nc(-c3ccc(Cl)cc3)cs2)cc1 (stereo unspecified) | 30.67%
O=C1C(Cl)C(c2ccc(O)cc2)N1NCc1nc2ccc(Br)cc2c(=O)n1-c1nc(-c2ccc(Cl)cc2)cs1 (stereo unspecified) | 29.92%
Cc1ccc(C2C(Cl)C(=O)N2NCc2nc3ccc(Br)cc3c(=O)n2-c2nc(-c3ccc(Cl)cc3)cs2)cc1 (stereo unspecified) | 29.12%
O=C1CSC(c2ccccc2Cl)N1NCc1nc2ccc(Br)cc2c(=O)n1-c1nc(-c2ccc(Cl)cc2)cs1 (stereo unspecified) | 37.36%
COc1ccccc1C1SCC(=O)N1NCc1nc2ccc(Br)cc2c(=O)n1-c1nc(-c2ccc(Cl)cc2)cs1 (stereo unspecified) | 35.43%

tested on: Mus musculus; assay: Analgesic activity in Albino mouse assessed as number of acetic acid-induced writhing at 25 mg/kg, po after 30 min; format: functional; details: not given

Structure (SMILES) | Activity
O=C1CSC(c2ccccc2Cl)N1NCc1nc2ccc(Br)cc2c(=O)n1-c1nc(-c2ccc(Cl)cc2)cs1 (stereo unspecified) | 14.22%

tested on: Mus musculus; assay: Analgesic activity in Albino mouse assessed as number of acetic acid-induced writhing at 100 mg/kg, po after 30 min; format: functional; details: not given

Structure (SMILES) | Activity
O=C1CSC(c2ccccc2Cl)N1NCc1nc2ccc(Br)cc2c(=O)n1-c1nc(-c2ccc(Cl)cc2)cs1 (stereo unspecified) | 61.12%

organism: Rattus norvegicus; assay: Ulcerogenic activity in 24 hrs fasted Charles foster rat; format: functional; details: not given
Outline: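 Albino rats fasted 24 h, then given compound. Killed 8 h after dosing. Stomach and small intestine examined for hyperaemia, epithelial shedding, petechial or frank haemorrhage, and erosion or ulceration with or without perforation. Any one of these counted as ulcerogenic. Route reported as i.p. for the UD50.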

Structure (SMILES) | UD50
O=C1CSC(c2ccccc2Cl)N1NCc1nc2ccc(Br)cc2c(=O)n1-c1nc(-c2ccc(Cl)cc2)cs1 (stereo unspecified) | 195.6 mg/kg

tested on: not listed separately; assay: Acute toxicity in albino mouse assessed as percent mortality after 24 hrs; format: organism-based; details: in vivo, read-out: ALD50

Structure (SMILES) | LD50 at 24 h
COc1ccc(C2SCC(=O)N2NCc2nc3ccc(Br)cc3c(=O)n2-c2nc(-c3ccc(Cl)cc3)cs2)cc1 (stereo unspecified) | > 1000 mg/kg
O=c1c2cc(Br)ccc2nc(CN/N=C/c2ccc(Cl)cc2)n1-c1nc(-c2ccc(Cl)cc2)cs1 | > 1000 mg/kg
COc1ccccc1/C=N/NCc1nc2ccc(Br)cc2c(=O)n1-c1nc(-c2ccc(Cl)cc2)cs1 | > 1000 mg/kg
O=c1c2cc(Br)ccc2nc(CN/N=C/c2ccc(O)cc2)n1-c1nc(-c2ccc(Cl)cc2)cs1 | > 1000 mg/kg
Cc1ccc(/C=N/NCc2nc3ccc(Br)cc3c(=O)n2-c2nc(-c3ccc(Cl)cc3)cs2)cc1 | > 1000 mg/kg
O=c1c2cc(Br)ccc2nc(CN/N=C/c2ccccc2Cl)n1-c1nc(-c2ccc(Cl)cc2)cs1 | > 1000 mg/kg
COc1ccccc1C1C(Cl)C(=O)N1NCc1nc2ccc(Br)cc2c(=O)n1-c1nc(-c2ccc(Cl)cc2)cs1 (stereo unspecified) | > 1000 mg/kg
COc1ccc(C2C(Cl)C(=O)N2NCc2nc3ccc(Br)cc3c(=O)n2-c2nc(-c3ccc(Cl)cc3)cs2)cc1 (stereo unspecified) | > 1000 mg/kg
O=C1C(Cl)C(c2ccc(O)cc2)N1NCc1nc2ccc(Br)cc2c(=O)n1-c1nc(-c2ccc(Cl)cc2)cs1 (stereo unspecified) | > 1000 mg/kg
Cc1ccc(C2C(Cl)C(=O)N2NCc2nc3ccc(Br)cc3c(=O)n2-c2nc(-c3ccc(Cl)cc3)cs2)cc1 (stereo unspecified) | > 1000 mg/kg
O=C1CSC(c2ccccc2Cl)N1NCc1nc2ccc(Br)cc2c(=O)n1-c1nc(-c2ccc(Cl)cc2)cs1 (stereo unspecified) | > 1000 mg/kg
COc1ccccc1C1SCC(=O)N1NCc1nc2ccc(Br)cc2c(=O)n1-c1nc(-c2ccc(Cl)cc2)cs1 (stereo unspecified) | > 1000 mg/kg
